# Assay results collected from several papers.
# Protocols differ between the studies behind these lines. pIC50: −log10 of the molar value.
# Effect on: cell growth or viability
Compound,cell line,test,setting,pIC50
O=C(C=Cc1ccccc1)Nc1cc(-c2ccnc(N3CCOCC3)c2)ccn1,HeLa,MTT,72 h,6.40
Cc1nc(Nc2ccc3c(c2)/C(=C/c2ccccc2)C(=O)N3C)c2ccccc2n1,H22,MTT,,5.27
Nc1ccc(/C=C/C(=O)N2CCc3c(oc4c(-c5ccc(F)cc5)cc(-c5ncc(C(=O)N6CCC(F)(F)CC6)cn5)cc34)C2)cn1,U2OS,CCK-8,72 h,5.24
C=CC(=O)N1CCN(c2nc(=O)n(-c3c(C)ccnc3C(C)C)c3nc(-c4c(O)cccc4F)c(F)cc23)[C@@H](C)C1,NCI-H1792,ATP luminescence,,< 6.00
Cc1noc2c1-c1ccccc1C(c1ccc(Cl)cc1)=N[C@H]2CC(N)=O,NB-4,ATP luminescence,72 h,6.12
COc1cc2c3c(n(CCCNC(C)C)c(=O)c2cc1OC)-c1nc2c(cc1C3=O)OCO2,L-363,MTS,72 h,6.90
Cc1nc(NC(=O)N2CCC[C@H]2C(N)=O)sc1-c1ccnc(C(C)(C)C(F)(F)F)c1,H22,MTT,,4.59
CC1(C)CCC2(CC1)N[C@@H](C(=O)N[C@@H]1CC[C@@H](C(N)=O)OC1)[C@H](c1ccnc(Cl)c1F)[C@]21C(=O)Nc2cc(Cl)ccc21,U2OS,resazurin,72 h,< 5.70
Nc1ccc(/C=C/C(=O)N2CCc3c(oc4c(-c5ccc(F)cc5)cc(-c5ccc(C(=O)N6CCC(F)(F)CC6)cc5F)cc34)C2)cn1,U2OS,CCK-8,72 h,< 5.00
Cc1nc(Nc2ccc3c(c2)/C(=C/c2ccccc2C)C(=O)N3)c2ccccc2n1,H22,MTT,,5.00
O=c1c(C=NNC(=S)Nc2ccccc2)coc2ccccc12,HeLa,MTT,24 h,< 4.00
Cc1nc(Nc2ccc3c(c2)C(C)(C)C(=O)N3)c2ccccc2n1,H22,MTT,,< 4.30
Nc1ccc(/C=C/C(=O)N2CCc3c(oc4c(-c5ccc(F)cc5)cc(-c5ccc(C(=O)N6CCOCC6)nn5)cc34)C2)cn1,U2OS,CCK-8,72 h,6.14
COc1cc2c3c(n(CCCn4ccnc4)c(=O)c2cc1OC)-c1nc2c(cc1C3=O)OCO2,L-363,MTS,72 h,6.63
COc1cc2ncnc(Nc3ccc4c(c3)/C(=C/c3ccccc3)C(=O)N4)c2cc1OC,H22,MTT,,< 4.30
